From ChEMBL document CHEMBL1136237, “2-piperidin-4-yl-benzimidazoles with broad spectrum antibacterial activities” (2003)
≈ marks a conversion by molar mass, not a printed value.

Key:
Escherichia coli [1] = assay: Antibacterial activity determined against Escherichia coli; format: functional
Outline: (§1)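 Broth microdilution: an overnight-culture bacterial suspension was added to compound in 2.5% DMSO in water, giving a final inoculum of about 10^2–10^3 CFU/well. Plates were incubated 20–24 h at 37 °C, and growth relative to a no-compound control was read as A595. MIC was given as a range: complete inhibition at the upper concentration, viable cells at the lower.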

Staphylococcus aureus [2] = assay: Antibacterial activity determined against Staphylococcus aureus; format: functional; outline: as §1
[3] = Inhibition of bacterial transcription/translation
Candida albicans = assay: Antifungal activity determined against Candida albicans 10231; format: functional
Outline: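 Candida albicans: an overnight-culture yeast suspension was added to compound in 2.5% DMSO in water, giving a final inoculum of about 10^2–10^3 CFU/well. Plates were incubated 40–48 h at 25 °C, and growth versus a no-compound control was read as A595. MIC was given as a range: complete inhibition at the higher concentration, viable cells at the lower.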

Enterococcus faecium [4] = assay: Antibacterial activity determined against Enterococcus faecium ATCC 6569; format: functional; outline: as §1
Escherichia coli [5] = assay: Antibacterial activity determined against gram-negativeE. coli 25922; format: functional; outline: as §1
Enterococcus faecalis [6] = assay: Antibacterial activity determined against Enterococcus faecalis ATCC 11823; format: functional; outline: as §1
Enterococcus faecalis [7] = assay: Antibacterial activity determined against Enterococcus faecalis ATCC 4200; format: functional; outline: as §1
Enterococcus faecalis [8] = assay: Antibacterial activity determined against Enterococcus faecalis ATCC 49757; format: functional; outline: as §1
Enterococcus hirae = assay: Antibacterial activity determined against gram-positive Enterococcus hirae 29212; format: functional; outline: as §1
Klebsiella pneumoniae = assay: Antibacterial activity determined against gram-negativeK. pneumoniae 13383; format: functional; outline: as §1
Proteus vulgaris = assay: Antibacterial activity determined against gram-negativeP. vulgaris 8427; format: functional; outline: as §1
Pseudomonas aeruginosa = assay: Antibacterial activity determined against gram-negativeP. aeruginosa 25416; format: functional; outline: as §1
Staphylococcus aureus [9] = assay: Antibacterial activity determined against gram-positive Staphylococcus aureus 13709; format: functional; outline: as §1
Streptococcus pyogenes = assay: Antibacterial activity determined against gram-positive Streptococcus pyogenes 49399; format: functional; outline: as §1
Streptococcus pneumoniae = assay: Antibacterial activity determined against gram-positive Streptococcus pneumoniae 6303; format: functional; outline: as §1
Enterococcus faecalis [10] = assay: Antibacterial activity determined against Enterococcus faecalis ATCC 828; format: functional; outline: as §1
Enterococcus faecium [11] = assay: Antibacterial activity determined against Enterococcus faecium ATCC 882; format: functional; outline: as §1
Enterococcus faecalis [12] = assay: Antibacterial activity determined against Enterococcus faecalis ATCC 23241; format: functional; outline: as §1

Structure (SMILES)	MIC (Escherichia coli [1]) [µM]	MIC (Staphylococcus aureus [2]) [µM]	IC50 [3] [µM]	MIC (Candida albicans) [µM]	MIC (Enterococcus faecium [4]) [µM]	MIC (Escherichia coli [5]) [µM]	MIC (Enterococcus faecalis [6]) [µM]	MIC (Enterococcus faecalis [7]) [µM]	MIC (Enterococcus faecalis [8]) [µM]	MIC (Enterococcus hirae) [µM]	MIC (Klebsiella pneumoniae) [µM]	MIC (Proteus vulgaris) [µM]	MIC (Pseudomonas aeruginosa) [µM]	MIC (Staphylococcus aureus [9]) [µM]	MIC (Streptococcus pyogenes) [µM]	MIC (Streptococcus pneumoniae) [µM]	MIC (Enterococcus faecalis [10]) [µM]	MIC (Enterococcus faecium [11]) [µM]	MIC (Enterococcus faecalis [12]) [µM]
Clc1cc2nc(C3CCNCC3)[nH]c2cc1Cl	> 100	> 100	> 100	–	–	–	–	–	–	–	–	–	–	–	–	–	–	–	–
Fc1ccc(Cn2c(C3CCNCC3)nc3cc(Cl)c(Cl)cc32)cc1	> 100	> 100	> 100	–	–	–	–	–	–	–	–	–	–	–	–	–	–	–	–
O=[N+]([O-])c1ccc(Cn2c(C3CCNCC3)nc3cc(Cl)c(Cl)cc32)cc1	> 100	50 (≈ 20.3 µg/mL)	> 100	–	–	–	–	–	–	–	–	–	–	–	–	–	–	–	–
Clc1cc2nc(C3CCNCC3)n(Cc3ccncc3)c2cc1Cl	50 (≈ 18.1 µg/mL)	50 (≈ 18.1 µg/mL)	> 100	–	–	–	–	–	–	–	–	–	–	–	–	–	–	–	–
Clc1cc2nc(C3CCNCC3)n(Cc3ccc(CNCCc4c[nH]cn4)cc3)c2cc1Cl	12 (≈ 5.8 µg/mL)	6 (≈ 2.9 µg/mL)	25	> 100	–	12 (≈ 5.8 µg/mL)	–	–	–	3 (≈ 1.45 µg/mL)	12 (≈ 5.8 µg/mL)	25 (≈ 12.1 µg/mL)	25 (≈ 12.1 µg/mL)	6 (≈ 2.9 µg/mL)	6 (≈ 2.9 µg/mL)	12 (≈ 5.8 µg/mL)	–	–	–
CCn1c(C2CCNCC2)nc2cc(Cl)c(Cl)cc21	> 100	> 100	> 100	–	–	–	–	–	–	–	–	–	–	–	–	–	–	–	–
Clc1cc2nc(C3CCNCC3)n(Cc3ccc(CNC[C@@H]4CCCN4)cc3)c2cc1Cl	12 (≈ 5.67 µg/mL)	12 (≈ 5.67 µg/mL)	> 100	–	–	–	–	–	–	–	–	–	–	–	–	–	–	–	–
Clc1cc2nc(C3CCNCC3)n(Cc3ccc(Cn4cncn4)cc3)c2cc1Cl	12 (≈ 5.3 µg/mL)	12 (≈ 5.3 µg/mL)	> 100	–	–	–	–	–	–	–	–	–	–	–	–	–	–	–	–
Clc1cc2nc(C3CCNCC3)n(Cc3cccnc3)c2cc1Cl	50 (≈ 18.1 µg/mL)	50 (≈ 18.1 µg/mL)	> 100	–	–	–	–	–	–	–	–	–	–	–	–	–	–	–	–
Clc1cc2nc(C3CCNCC3)n(Cc3ccc(CN4CCNCC4)cc3)c2cc1Cl	12 (≈ 5.5 µg/mL)	6 (≈ 2.75 µg/mL)	> 100	50 (≈ 22.9 µg/mL)	6 (≈ 2.75 µg/mL)	12 (≈ 5.5 µg/mL)	12 (≈ 5.5 µg/mL)	12 (≈ 5.5 µg/mL)	12 (≈ 5.5 µg/mL)	3 (≈ 1.38 µg/mL)	6 (≈ 2.75 µg/mL)	12 (≈ 5.5 µg/mL)	12 (≈ 5.5 µg/mL)	6 (≈ 2.75 µg/mL)	6 (≈ 2.75 µg/mL)	12 (≈ 5.5 µg/mL)	6 (≈ 2.75 µg/mL)	6 (≈ 2.75 µg/mL)	6 (≈ 2.75 µg/mL)
Clc1cc2nc(C3CCNCC3)n(Cc3ccc(CNCCc4cc5ccccc5[nH]4)cc3)c2cc1Cl	12 (≈ 6.39 µg/mL)	12 (≈ 6.39 µg/mL)	> 100	–	–	–	–	–	–	–	–	–	–	–	–	–	–	–	–
O=C(O)c1cn(C2CC2)c2cc(N3CCNCC3)c(F)cc2c1=O [CIPROFLOXACIN]	0.75 (≈ 0.249 µg/mL)	0.75 (≈ 0.249 µg/mL)	> 100	–	–	–	–	–	–	–	–	–	–	–	–	–	–	–	–
NC[C@@H]1O[C@H](O[C@H]2[C@@H](O)[C@H](O[C@@H]3[C@@H](O)[C@H](N)C[C@H](N)[C@H]3O[C@H]3O[C@H](CO)[C@@H](O)[C@H](O)[C@H]3N)O[C@@H]2CO)[C@H](N)[C@@H](O)[C@@H]1O [PAROMOMYCIN]	3 (≈ 1.85 µg/mL)	1 (≈ 0.616 µg/mL)	0.56	–	–	–	–	–	–	–	–	–	–	–	–	–	–	–	–

Next, values leading:

MIC (Escherichia coli [1]) [µM]	MIC (Staphylococcus aureus [2]) [µM]	IC50 [3] [µM]	MIC (Candida albicans) [µM]	MIC (Enterococcus faecium [4]) [µM]	MIC (Escherichia coli [5]) [µM]	MIC (Enterococcus faecalis [6]) [µM]	MIC (Enterococcus faecalis [7]) [µM]	MIC (Enterococcus faecalis [8]) [µM]	MIC (Enterococcus hirae) [µM]	MIC (Klebsiella pneumoniae) [µM]	MIC (Proteus vulgaris) [µM]	MIC (Pseudomonas aeruginosa) [µM]	MIC (Staphylococcus aureus [9]) [µM]	MIC (Streptococcus pyogenes) [µM]	MIC (Streptococcus pneumoniae) [µM]	MIC (Enterococcus faecalis [10]) [µM]	MIC (Enterococcus faecium [11]) [µM]	MIC (Enterococcus faecalis [12]) [µM]	Structure (SMILES)
6 (≈ 3.1 µg/mL)	6 (≈ 3.1 µg/mL)	> 100	> 100	12 (≈ 6.2 µg/mL)	6 (≈ 3.1 µg/mL)	6 (≈ 3.1 µg/mL)	25 (≈ 12.9 µg/mL)	50 (≈ 25.8 µg/mL)	1 (≈ 0.517 µg/mL)	6 (≈ 3.1 µg/mL)	12 (≈ 6.2 µg/mL)	25 (≈ 12.9 µg/mL)	6 (≈ 3.1 µg/mL)	3 (≈ 1.55 µg/mL)	6 (≈ 3.1 µg/mL)	50 (≈ 25.8 µg/mL)	–	–	NCCCCCCCCNCc1ccc(Cn2c(C3CCNCC3)nc3cc(Cl)c(Cl)cc32)cc1
12 (≈ 6.22 µg/mL)	3 (≈ 1.56 µg/mL)	10	> 100	–	12 (≈ 6.22 µg/mL)	–	–	–	3 (≈ 1.56 µg/mL)	12 (≈ 6.22 µg/mL)	25 (≈ 13 µg/mL)	12 (≈ 6.22 µg/mL)	3 (≈ 1.56 µg/mL)	3 (≈ 1.56 µg/mL)	6 (≈ 3.11 µg/mL)	–	–	–	NCCN(CCN)CCNCc1ccc(Cn2c(C3CCNCC3)nc3cc(Cl)c(Cl)cc32)cc1
50 (≈ 22.3 µg/mL)	12 (≈ 5.36 µg/mL)	20	> 100	12 (≈ 5.36 µg/mL)	50 (≈ 22.3 µg/mL)	12 (≈ 5.36 µg/mL)	25 (≈ 11.2 µg/mL)	12 (≈ 5.36 µg/mL)	6 (≈ 2.68 µg/mL)	25 (≈ 11.2 µg/mL)	–	25 (≈ 11.2 µg/mL)	12 (≈ 5.36 µg/mL)	6 (≈ 2.68 µg/mL)	25 (≈ 11.2 µg/mL)	12 (≈ 5.36 µg/mL)	25 (≈ 11.2 µg/mL)	25 (≈ 11.2 µg/mL)	NCCCNCc1ccc(Cn2c(C3CCNCC3)nc3cc(Cl)c(Cl)cc32)cc1
> 100	> 100	> 100	–	–	–	–	–	–	–	–	–	–	–	–	–	–	–	–	Clc1cc2nc(C3CCNCC3)n(Cc3ccc(CBr)cc3)c2cc1Cl
12 (≈ 5.86 µg/mL)	6 (≈ 2.93 µg/mL)	> 100	> 100	–	12 (≈ 5.86 µg/mL)	–	–	–	1 (≈ 0.489 µg/mL)	12 (≈ 5.86 µg/mL)	25 (≈ 12.2 µg/mL)	25 (≈ 12.2 µg/mL)	6 (≈ 2.93 µg/mL)	3 (≈ 1.47 µg/mL)	12 (≈ 5.86 µg/mL)	–	–	–	NCCCCCCNCc1ccc(Cn2c(C3CCNCC3)nc3cc(Cl)c(Cl)cc32)cc1
25 (≈ 11.5 µg/mL)	6 (≈ 2.76 µg/mL)	50	> 100	12 (≈ 5.53 µg/mL)	25 (≈ 11.5 µg/mL)	12 (≈ 5.53 µg/mL)	12 (≈ 5.53 µg/mL)	12 (≈ 5.53 µg/mL)	3 (≈ 1.38 µg/mL)	25 (≈ 11.5 µg/mL)	–	25 (≈ 11.5 µg/mL)	6 (≈ 2.76 µg/mL)	6 (≈ 2.76 µg/mL)	25 (≈ 11.5 µg/mL)	12 (≈ 5.53 µg/mL)	12 (≈ 5.53 µg/mL)	12 (≈ 5.53 µg/mL)	NCCCCNCc1ccc(Cn2c(C3CCNCC3)nc3cc(Cl)c(Cl)cc32)cc1
